Active and inactive are the calls of the source. The calls are words filed in the database; no cut-off is given here.
How the values were obtained:
HT-29 [1] = assay: Antitumor activity against human HT-29 cells harboring PIK3CA P449T mutant xenografted in Balb/c nu/nu mouse assessed as tumor growth inhibition at 7.5 mg/kg, po administered daily via gavage for 27 days relative to control; type: functional; conditions: HT-29, po, 648 h, read-out: TGI
How it was run: (§1)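 Balb/c nu/nu mice carrying HT-29 xenografts were dosed by daily oral gavage for 27 days, starting when mean tumor size was about 240 mm³; vehicle group as control. Tumor volume estimated over time, and TGI calculated after 27 days. Mean ± SEM, n = 6. Dunnett's multiple comparison test.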

Mus musculus = assay: Toxicity in Balb/c nu/nu mouse xenografted with human HT-29 cells harboring PIK3CA P449T mutant assessed as body weight loss at 7.5 mg/kg, po administered daily via gavage for 27 days relative to control; type: organism-based; conditions: in vivo, 648 h
How it was run: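 Balb/c nu/nu mice with HT-29 xenografts (mean tumor about 240 mm³) received daily oral gavage for 27 days. Body weight change was measured and plotted over time. Mean ± SEM, n = 6.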

[2] = target: PI3-kinase p110-alpha/p85-alpha (Homo sapiens, UniProt P42336); assay: Inhibition of recombinant human full length N-terminal His-tagged p110alpha/p85alpha expressed in baculovirus expression system using PIP2 as substrate measured after 1 hr by Alexa633 Tracer-based fluorescence polarization assay
How it was run: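 PI3Kα enzyme inhibition; IC50 is the mean of duplicate measurements.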

[3] = Tmax in CD1 mouse at 10 mg/kg, po administered via gavage by LC-MS/MS analysis; type: ADME, organism-based; conditions: in vivo
PI3K p110 beta/p85 alpha = PI3K p110 beta/p85 alpha (Homo sapiens, UniProt P42338); assay: Inhibition of recombinant human full-length N-terminal His6-tagged p110beta/recombinant human full length p85alpha expressed in baculovirus infected Sf21 insect cells using PIP2 as substrate measured after 1 hr by Alexa633 Tracer-based fluorescence polarization assay
HT-29 [4] = assay: Antitumor activity against human HT-29 cells harboring PIK3CA P449T mutant xenografted in Balb/c nu/nu mouse assessed as tumor growth inhibition at 3.75 mg/kg, po administered daily via gavage for 27 days relative to control; type: functional; conditions: HT-29, po, 648 h, read-out: TGI; how it was run: as §1
MCF7 = assay: Antiproliferative activity against human MCF7 cells harboring PIK3CA E545K mutant after 72 hrs by MTT assay; type: functional, cell-based; conditions: MCF7, 72 h
[5] = target: Serine/threonine-protein kinase ATR (Homo sapiens) (UniProt Q13535); assay: Inhibition of ATR in human HT-29 cells assessed as reduction in camptothecin-induced Chk1 phosphorylation at Ser345 residue at 10 uM pretreated for 1 hr followed by camptothecin addition; type: cell-based
How it was run: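 HT-29 cells were pretreated with compound for 1 h, then exposed to camptothecin to induce DNA damage. ATR activity was read as phosphorylation of its substrate Chk1, with total Chk1 and β-actin as internal controls. […] served as reference inhibitor.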

[6] = Half life in CD1 mouse at 5 mg/kg, iv by LC-MS/MS analysis; type: ADME, organism-based; conditions: in vivo
[7] = Oral bioavailability in CD1 mouse at 10 mg/kg administered via gavage by LC-MS/MS analysis; type: ADME, organism-based; conditions: in vivo
[8] = target: PI3-kinase p110-delta/p85-alpha (Homo sapiens, UniProt O00329); assay: Inhibition of recombinant human full-length N-terminal His6-tagged p110delta/recombinant human full length p85alpha expressed in baculovirus infected Sf21 insect cells using PIP2 as substrate measured after 1 hr by Alexa633 Tracer-based fluorescence polarization assay
[9] = Half life in CD1 mouse at 10 mg/kg, po administered via gavage by LC-MS/MS analysis; type: ADME, organism-based; conditions: in vivo
[10] = Intrinsic clearance in mouse liver microsomes at […] pretreated up to 45 mins followed by NADPH addition and measured by LC-MS/MS analysis; type: ADME, microsome; conditions: read-out: CLH
Cytochrome P450 3A4 = Cytochrome P450 3A4 (Homo sapiens, UniProt P08684); assay: Inhibition of CYP3A4 in human liver microsomes using testosterone as substrate pretreated for 5 mins followed by NADPH addition and measured after 5 mins by LC-MS analysis; type: ADME
Cytochrome P450 2D6 = Cytochrome P450 2D6 (Homo sapiens, UniProt P10635); assay: Inhibition of CYP2D6 in human liver microsomes using bufuralol as substrate pretreated for 5 mins followed by NADPH addition and measured after 10 mins by LC-MS analysis; type: ADME
Cytochrome P450 2C19 = Cytochrome P450 2C19 (Homo sapiens, UniProt P33261); assay: Inhibition of CYP2C19 in human liver microsomes using S-Mephenytoin as substrate pretreated for 5 mins followed by NADPH addition and measured after 45 mins by LC-MS analysis; type: ADME
Cytochrome P450 2B6 = Cytochrome P450 2B6 (Homo sapiens, UniProt P20813); assay: Inhibition of CYP2B6 in human liver microsomes using bupropion as substrate pretreated for 5 mins followed by NADPH addition and measured after 10 mins by LC-MS analysis; type: ADME
HUVEC = assay: Cytotoxicity against HUVEC after 72 hrs by MTT assay; type: cell-based; conditions: Homo sapiens
[11] = target: Serine/threonine-protein kinase mTOR (Homo sapiens, UniProt P42345); assay: Inhibition of recombinant human GST-tagged mTOR catalytic domain (1360 to 2549 residues) expressed in baculovirus expression system using GFP-4EBP1 as substrate measured after 1 hr by Lathascreen method
Cytochrome P450 2C8 = Cytochrome P450 2C8 (Homo sapiens, UniProt P10632); assay: Inhibition of CYP2C8 in human liver microsomes using paclitaxel as substrate pretreated for 5 mins followed by NADPH addition and measured after 10 mins by LC-MS analysis; type: ADME
[12] = target: PI3-kinase p110-alpha/p85-alpha (Homo sapiens, UniProt P42336, E542K); assay: Inhibition of recombinant human His-tagged p85alpha/p110alpha E542K mutant expressed in insect cells
[13] = Efflux ratio of apparent permeability from basolateral to apical side over apical to basolateral side in human Caco2 cells after 90 mins by LC-MS/MS analysis; type: ADME, cell-based; conditions: Caco-2
T47D = assay: Antiproliferative activity against human T47D cells harboring PI3KCA H1047R mutant after 72 hrs by MTT assay; type: functional, cell-based
[14] = Apparent permeability across apical to basolateral side in human Caco2 cells measured after 90 mins by LC-MS/MS analysis; type: ADME, cell-based; conditions: Caco-2
[15] = Intrinsic clearance in human liver microsomes at […] pretreated up to 45 mins followed by NADPH addition and measured by LC-MS/MS analysis; type: ADME, microsome; conditions: read-out: CLH
[16] = AUClast in CD1 mouse at 10 mg/kg, po administered via gavage by LC-MS/MS analysis; type: ADME, organism-based; set-up: dose 10 mg/kg, time 0 - last, route oral; conditions: in vivo
[17] = Clearance in CD1 mouse at 5 mg/kg, iv by LC-MS/MS analysis; type: ADME, organism-based; conditions: in vivo
[18] = target: Phosphatidylinositol 4,5-bisphosphate 3-kinase catalytic subunit alpha isoform (Homo sapiens, UniProt P42336, H1047R); assay: Inhibition of p110alpha H1047R mutant (unknown origin)
[19] = target: PI3-kinase p110-alpha/p85-alpha (Homo sapiens, UniProt P42336, E545K); assay: Inhibition of recombinant human His-tagged p85alpha/p110alpha E545K mutant expressed in insect cells
Chain of PI3-kinase p110-alpha/p85-alpha (Homo sapiens, UniProt P42336, E545K) (P42336 whole entry E545K, looked up): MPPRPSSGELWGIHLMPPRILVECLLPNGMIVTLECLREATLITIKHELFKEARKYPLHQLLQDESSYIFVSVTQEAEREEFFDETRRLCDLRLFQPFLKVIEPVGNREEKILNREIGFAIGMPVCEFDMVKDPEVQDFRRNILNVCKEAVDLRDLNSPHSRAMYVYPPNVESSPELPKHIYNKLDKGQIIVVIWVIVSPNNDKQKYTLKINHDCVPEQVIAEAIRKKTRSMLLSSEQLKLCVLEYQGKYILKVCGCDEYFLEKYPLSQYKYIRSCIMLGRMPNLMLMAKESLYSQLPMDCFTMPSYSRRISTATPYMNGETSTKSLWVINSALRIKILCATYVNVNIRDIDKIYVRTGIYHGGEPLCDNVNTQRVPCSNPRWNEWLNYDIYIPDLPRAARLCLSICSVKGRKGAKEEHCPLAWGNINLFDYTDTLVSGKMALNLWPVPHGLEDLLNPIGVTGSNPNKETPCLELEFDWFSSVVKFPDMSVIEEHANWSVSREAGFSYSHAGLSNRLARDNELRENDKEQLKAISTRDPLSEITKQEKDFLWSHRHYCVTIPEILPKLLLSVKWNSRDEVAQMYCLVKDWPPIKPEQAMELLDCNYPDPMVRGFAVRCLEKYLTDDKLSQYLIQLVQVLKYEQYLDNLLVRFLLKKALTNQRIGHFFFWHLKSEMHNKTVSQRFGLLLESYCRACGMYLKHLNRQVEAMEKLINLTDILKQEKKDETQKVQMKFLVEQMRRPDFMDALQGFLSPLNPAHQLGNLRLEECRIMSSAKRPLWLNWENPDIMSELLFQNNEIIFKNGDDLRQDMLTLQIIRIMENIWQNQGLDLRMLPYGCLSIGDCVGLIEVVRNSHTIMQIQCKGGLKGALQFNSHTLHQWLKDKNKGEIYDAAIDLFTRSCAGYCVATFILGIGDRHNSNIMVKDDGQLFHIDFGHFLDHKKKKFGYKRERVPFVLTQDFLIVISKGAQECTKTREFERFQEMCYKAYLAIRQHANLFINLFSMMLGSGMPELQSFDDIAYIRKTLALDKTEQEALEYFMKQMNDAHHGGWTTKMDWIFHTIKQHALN

Chain of PI3-kinase p110-alpha/p85-alpha (Homo sapiens, UniProt P42336, E542K) (P42336 whole entry E542K, looked up): as the sequence (P42336 whole entry E545K, looked up) above, with E542K, K545E counted along it
Chain of Phosphatidylinositol 4,5-bisphosphate 3-kinase catalytic subunit alpha isoform (P42336 whole entry H1047R, canonical isoform): as the sequence (P42336 whole entry E545K, looked up) above, with K545E, H1047R counted along it
Chain of PI3-kinase p110-alpha/p85-alpha (Homo sapiens, UniProt P42336) (P27986 whole entry): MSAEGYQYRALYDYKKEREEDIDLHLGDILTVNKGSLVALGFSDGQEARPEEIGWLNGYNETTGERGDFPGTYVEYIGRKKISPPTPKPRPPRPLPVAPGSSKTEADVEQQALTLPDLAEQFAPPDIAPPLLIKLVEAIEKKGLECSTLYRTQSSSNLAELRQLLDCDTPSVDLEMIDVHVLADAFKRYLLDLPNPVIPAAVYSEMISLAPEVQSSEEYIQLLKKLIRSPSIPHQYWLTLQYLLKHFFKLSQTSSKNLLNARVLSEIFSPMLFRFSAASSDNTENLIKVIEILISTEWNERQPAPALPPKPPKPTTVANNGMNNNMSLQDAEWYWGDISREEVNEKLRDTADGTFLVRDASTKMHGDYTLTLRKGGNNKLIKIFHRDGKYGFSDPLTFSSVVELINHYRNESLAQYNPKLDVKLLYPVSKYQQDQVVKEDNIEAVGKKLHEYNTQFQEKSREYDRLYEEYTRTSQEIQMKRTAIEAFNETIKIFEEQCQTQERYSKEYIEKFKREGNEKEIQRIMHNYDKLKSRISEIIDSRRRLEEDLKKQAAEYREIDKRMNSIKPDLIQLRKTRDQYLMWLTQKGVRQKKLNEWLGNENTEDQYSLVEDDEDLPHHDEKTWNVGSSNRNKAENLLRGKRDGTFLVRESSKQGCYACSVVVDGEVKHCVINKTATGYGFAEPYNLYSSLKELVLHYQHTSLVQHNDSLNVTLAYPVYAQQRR
Chain of PI3-kinase p110-alpha/p85-alpha (Homo sapiens, UniProt P42336) (P42336 whole entry): as the sequence (P42336 whole entry E545K, looked up) above, with K545E counted along it
Chain of PI3-kinase p110-delta/p85-alpha (P27986 whole entry): as the sequence (P27986 whole entry) above
Chain of PI3-kinase p110-delta/p85-alpha (O00329 whole entry): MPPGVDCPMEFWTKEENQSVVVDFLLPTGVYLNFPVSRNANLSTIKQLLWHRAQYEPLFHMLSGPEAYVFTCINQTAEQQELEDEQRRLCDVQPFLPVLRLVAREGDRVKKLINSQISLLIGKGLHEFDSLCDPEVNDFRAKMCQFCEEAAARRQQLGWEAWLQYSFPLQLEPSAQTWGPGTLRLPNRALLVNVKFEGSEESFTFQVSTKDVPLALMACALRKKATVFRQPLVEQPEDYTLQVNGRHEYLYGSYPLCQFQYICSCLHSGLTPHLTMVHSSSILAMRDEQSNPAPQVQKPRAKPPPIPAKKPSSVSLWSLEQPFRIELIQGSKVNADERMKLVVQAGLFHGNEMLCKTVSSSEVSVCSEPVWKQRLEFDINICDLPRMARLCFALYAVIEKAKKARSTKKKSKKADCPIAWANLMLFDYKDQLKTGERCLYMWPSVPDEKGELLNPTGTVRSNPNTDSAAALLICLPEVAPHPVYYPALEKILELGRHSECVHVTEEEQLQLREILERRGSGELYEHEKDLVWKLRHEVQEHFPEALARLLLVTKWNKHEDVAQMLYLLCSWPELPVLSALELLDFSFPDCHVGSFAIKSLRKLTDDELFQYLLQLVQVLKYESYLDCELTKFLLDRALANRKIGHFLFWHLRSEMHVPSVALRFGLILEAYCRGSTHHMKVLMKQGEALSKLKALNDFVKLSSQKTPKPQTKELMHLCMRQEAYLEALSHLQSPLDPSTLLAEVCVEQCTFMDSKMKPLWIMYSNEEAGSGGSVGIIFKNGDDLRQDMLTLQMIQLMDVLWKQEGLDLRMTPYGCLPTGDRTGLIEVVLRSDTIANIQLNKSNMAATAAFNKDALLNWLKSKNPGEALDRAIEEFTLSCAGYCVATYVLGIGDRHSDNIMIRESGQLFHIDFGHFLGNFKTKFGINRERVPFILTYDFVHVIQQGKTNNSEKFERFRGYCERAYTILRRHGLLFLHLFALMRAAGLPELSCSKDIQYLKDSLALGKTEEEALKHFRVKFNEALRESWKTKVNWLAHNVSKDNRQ
Chain of PI3K p110 beta/p85 alpha (P27986 whole entry): as the sequence (P27986 whole entry) above
Chain of PI3K p110 beta/p85 alpha (P42338 whole entry): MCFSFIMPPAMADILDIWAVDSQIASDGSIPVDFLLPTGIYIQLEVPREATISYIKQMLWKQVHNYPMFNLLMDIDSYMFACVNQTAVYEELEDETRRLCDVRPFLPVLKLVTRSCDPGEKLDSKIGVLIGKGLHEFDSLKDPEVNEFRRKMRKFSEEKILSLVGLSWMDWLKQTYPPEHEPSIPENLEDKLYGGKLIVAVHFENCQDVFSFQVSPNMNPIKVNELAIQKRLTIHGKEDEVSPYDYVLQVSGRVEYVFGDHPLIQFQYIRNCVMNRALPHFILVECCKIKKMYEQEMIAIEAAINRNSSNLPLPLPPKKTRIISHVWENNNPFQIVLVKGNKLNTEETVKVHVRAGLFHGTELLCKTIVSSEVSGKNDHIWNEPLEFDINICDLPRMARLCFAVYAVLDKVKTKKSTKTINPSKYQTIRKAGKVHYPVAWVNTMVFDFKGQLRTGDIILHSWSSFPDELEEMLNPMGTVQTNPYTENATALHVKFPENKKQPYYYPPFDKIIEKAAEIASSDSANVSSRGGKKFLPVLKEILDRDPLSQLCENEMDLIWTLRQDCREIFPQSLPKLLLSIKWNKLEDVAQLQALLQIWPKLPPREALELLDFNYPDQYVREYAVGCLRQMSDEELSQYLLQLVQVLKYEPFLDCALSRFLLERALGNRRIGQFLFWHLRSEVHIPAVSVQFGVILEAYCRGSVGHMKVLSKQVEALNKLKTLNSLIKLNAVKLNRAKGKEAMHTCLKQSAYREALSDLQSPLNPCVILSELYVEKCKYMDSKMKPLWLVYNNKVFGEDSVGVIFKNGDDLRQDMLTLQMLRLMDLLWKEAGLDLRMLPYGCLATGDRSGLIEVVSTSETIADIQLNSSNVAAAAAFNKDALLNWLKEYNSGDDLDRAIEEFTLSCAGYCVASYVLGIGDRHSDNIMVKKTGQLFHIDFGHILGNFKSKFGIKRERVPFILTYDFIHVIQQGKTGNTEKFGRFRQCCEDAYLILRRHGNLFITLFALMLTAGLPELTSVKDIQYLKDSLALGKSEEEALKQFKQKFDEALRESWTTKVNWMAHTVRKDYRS
Chain of Cytochrome P450 2B6 (P20813 whole entry): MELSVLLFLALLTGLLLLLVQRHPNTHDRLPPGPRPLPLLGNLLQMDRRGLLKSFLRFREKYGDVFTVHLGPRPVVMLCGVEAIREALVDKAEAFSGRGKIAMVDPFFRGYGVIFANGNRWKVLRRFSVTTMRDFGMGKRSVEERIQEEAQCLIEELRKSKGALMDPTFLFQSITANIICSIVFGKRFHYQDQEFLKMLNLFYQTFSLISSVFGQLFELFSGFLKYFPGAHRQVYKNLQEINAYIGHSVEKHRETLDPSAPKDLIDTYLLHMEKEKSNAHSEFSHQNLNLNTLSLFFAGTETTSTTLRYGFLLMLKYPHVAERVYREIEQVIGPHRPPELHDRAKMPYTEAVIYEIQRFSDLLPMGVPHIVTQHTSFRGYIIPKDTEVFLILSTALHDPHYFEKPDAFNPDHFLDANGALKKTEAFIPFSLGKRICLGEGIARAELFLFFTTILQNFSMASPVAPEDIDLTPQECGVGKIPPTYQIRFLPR

For `C[C@H]1COCCN1c1nc(-c2cnc(N)cc2F)cc(C2(S(C)(=O)=O)CC2)n1`, the inhibition in vivo at 7.5 mg/kg (HT-29 [1]) was 72.9%, the Activity (Mus musculus) was 15% and the IC50 [2] was 10 to 20 nM. The Tmax [3] was 0.25 h, the IC50 (PI3K p110 beta/p85 alpha) was 376 nM and the inhibition in vivo at 3.75 mg/kg (HT-29 [4]) was 54.4%. The IC50 (MCF7) was 11 nM, the inhibition [5] was “Active” and the half-life [6] was 1.59 h. For the same compound, the bioavailability [7] was 94.6%, the IC50 [8] was 46 nM and the half-life [9] was 2.87 h. It also gave a CLint scaled [10] of 40 to 140 mL/min/kg, an IC50 (Cytochrome P450 3A4) greater than 10000 nM and an IC50 (Cytochrome P450 2D6) greater than 10000 nM. The IC50 (Cytochrome P450 2C19) was greater than 10000 nM, the IC50 (Cytochrome P450 2B6) was greater than 10000 nM and the IC50 (HUVEC) was 108 nM. It also gave an IC50 [11] of 186 nM, an IC50 (Cytochrome P450 2C8) greater than 10000 nM and an IC50 [12] of 11 nM. For the same compound, the efflux ratio at 1.5 h [13] was 0.66, the IC50 (T47D) was 30 nM and the Papp A→B at 1.5 h [14] was greater than 10 ×10⁻⁶ cm/s. The CLint scaled [15] was 5 to 16 mL/min/kg, the AUC(0-t) [16] was 10400 ng·h/mL and the clearance [17] was 15.2 mL/min/kg. The IC50 [18] was 15 nM and the IC50 [19] was 11 nM.

From ChEMBL document CHEMBL4196123, “Discovery of an Orally Bioavailable Dual PI3K/mTOR Inhibitor Based on Sulfonyl-Substituted Morpholinopyrimidines” (ACS Med Chem Lett, 2018)
